In the library only some 4.9% were active in any assay of this set; here they are far more common.
NF-kB neuron act: raises NF-kB expression in human neuronal cells; fold change at 12.5 µM; NF-kB reporter expression; hits give high values; actives 1.6% (n = 190,000); AID 1239; in the data active means fold change above about 3.3
STAT3 act: increases IL-6 driven STAT3 reporter signal; activation (% of control), % at 5.6 µM; actives 0.91% (n = 190,000); U3A cells, IL-6 STAT3-luciferase reporter, luminescence; 100% = signal with IL-6 EC80 alone; AID 871;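 active means activation above the screen-wide mean of compound activation plus 3 SD, cut at about 130% in these data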;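 further: 0% = background luminescence of wells with medium and substrate only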
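Test system: human U3A cells carrying STAT3-luciferase construct; control set: IL-6-only wells as 100% reference; timing: compound pre-incubation 1 h before IL-6, then 6 h stimulation at 37 °C; also added: IL-6 stimulus at 33 ng/mL final; evaluation: % activation versus median of IL-6-stimulated wells; detection: reporter luminescence signal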
STAT1 inh: reduces IFN-gamma driven STAT1 reporter signal. NIH 3T3 STAT1-luciferase reporter, luminescence. inhibition, % at 5.5 µM. actives 0.35% (n = 200,000). AID 920;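 active means inhibition above a set limit, the mean inhibition across all tested compounds plus 3 SD, cut at about 34% in these data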;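 further: 0% = IFN-gamma with DMSO and 100% = IFN-gamma with 300 µM nifuroxazide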
STAT1 act: increases IFN-gamma driven STAT1 reporter signal | AID 932 | actives 2.6% (n = 200,000) | NIH 3T3 STAT1-luciferase reporter, luminescence; 100% = IFN-gamma alone, no compound | activation (% of control), % at 5.5 µM;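 active means activation above the screen-wide mean activation plus 3 SD, cut at about 130% in these data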;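 further: raw ratio to IFN-gamma control signal so 100% means no change and 0% no light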
STAT3 blocker: STAT3 signaling inhibition. AID 862. U3A cells, IL-6 STAT3-luciferase reporter, luminescence; host cell line lacks STAT1. inhibition, % at 5.5 µM. actives 0.89% (n = 190,000);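 active means inhibition above the mean inhibition across all screened compounds plus 3 SD, cut at about 44% in these data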;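 further: 0% = DMSO only wells and 100% = 100 µM nifuroxazide control wells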
APP 5'UTR act: APP 5'UTR luciferase reporter activation; activation, % at 2 µM; SH-SY5Y APP 5'UTR luciferase reporter, luminescence; zero percent = DMSO vehicle wells; actives 1% (n = 190,000); AID 1276;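 active means activation above a set limit, based on mean plus 3 SD of controls, cut at about 140% in these data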
Active calls of the source: *; x = no result shown.

SMILES | NF-kB neuron act | STAT3 act | STAT1 inh | STAT1 act | STAT3 blocker | APP 5'UTR act
Oc1oc(-c2cccc3ccccc23)nc1/C=N/c1nccs1 | 1.2 | 101 | 9 | 92 | 2 | -20
O=C(Nc1ccccc1Cl)c1cccc(COc2cc(Cl)ccc2Cl)c1 | 1.6 | 111 | -32 | 129* | -12 | 24
O=c1c2ccccc2ncn1CCOCCOc1ccc([N+](=O)[O-])cc1 | 1.1 | 95 | -35 | 129* | 11 | -5
CCOc1ccc(C(C(=O)NC2CCCC2)N(CCCO)C(=O)c2ccc(-c3ccccc3)[nH]2)cc1 (stereo not drawn) | 0.73 | 108 | -8 | 109 | -4 | 0
c1ccc(Cc2cc(-c3ccccc3)on2)cc1 | 1.9 | 115 | -35 | 132* | -15 | 33
COc1ccc(/C=C/C(=O)c2ccc[nH]2)cc1OC | 2.6 | 121 | -32 | 130* | -29 | 53
C/C(CC(=O)Nc1ccc2c(c1)OCCO2)=N\NC(=O)c1ccccn1 | 1.1 | 97 | -29 | 128 | 11 | 136*
CC(=O)c1ccc(NC(=O)Nc2cccc(Cl)c2)cc1 | 3.6* | 93 | -21 | 120 | 14 | 121
COc1ccc(/C=N/Nc2nccnc2Cl)cc1 | 3.2 | 69 | -4 | 103 | 37 | 164*
CC(C)CCN1CCN(Cc2ccon2)CC1CCO (stereo not drawn) | 1.1 | 106 | -5 | 103 | -2 | 5
Cc1cccc(-n2ncc3c(N(CCO)CCO)ncnc32)c1 | 1.8 | 109 | -31 | 130* | -11 | 73
Cc1c(CN(C)C)c2c(n1C)C(=O)c1ccc(Br)cc1-2 | 3.3* | 96 | 0 | 100 | 8 | 15
O=C(Nc1cnc2ccccc2c1)N1CCOCC1 | 1.7 | 104 | -13 | 112 | 1 | 14
Brc1ccc(-c2nc(-c3ccncc3)no2)o1 | 2.1 | 97 | -38 | 126 | 5 | 25
O=C(O)/C=C\C(=O)Nc1ccccc1C#Cc1ccccc1 | 6.8* | 93 | -44 | 140* | 18 | 73
Cc1cccc(NC(=O)Nc2ccc(C)c(C)c2)n1 | 2.1 | 135* | -31 | 129* | -33 | 2
Cc1ccc2nc(-c3ccc(N4C(=NC(=O)CCC(=O)O)SC5CS(=O)(=O)CC54)cc3)sc2c1 (stereo not drawn) | 1 | 104 | -38 | 134* | -5 | 56
Cc1ccc(Cc2cnc(NC(=O)C3CCCO3)s2)cc1 (stereo not drawn) | 4.5* | 102 | -39 | 135* | -2 | 145*
O=C(Cc1ccc(F)cc1)Nc1cccc(-c2cn3c(n2)SCC3)c1 | 0.69 | 93 | -8 | 105 | 13 | -9
COc1ccc(/C=C/C(=O)O/N=C(\N)c2ccccc2)cc1OC | 2 | 96 | -41 | 137* | 7 | 87
COc1ccc(N2CCN(C(=O)c3cccc(Br)c3)CC2)c([N+](=O)[O-])c1 | 1.1 | 96 | -1 | 98 | 10 | -1
O=C(Nc1ccc(OC(F)(F)F)cc1)c1ccc2nccnc2c1 | 1.7 | 79 | -12 | 110 | 29 | 5
Cn1c(N/N=C/c2c[nH]c3ccccc23)nc2ccccc21 | 2.2 | 123 | -22 | 120 | -24 | 81
CCOC(=O)N1CCN(Cc2ccc(O)c3ncccc23)CC1 | 4.8* | 94 | 1 | 98 | 11 | -11
Cn1c(SCc2ccccc2F)nc2cccnc21 | 3.4* | 103 | -41 | 137* | 6 | 141*
SMILES | NF-kB neuron act | STAT3 act | STAT1 inh | STAT1 act | STAT3 blocker | APP 5'UTR act
CCCSc1nc(N)nc(-c2cccs2)c1C#N | 1.7 | 105 | -16 | 114 | -5 | 37
CCc1ccc(NC(=O)c2cnc3n(c2=O)CCS3)cc1 | 2.8 | 118 | -34 | 131* | -17 | 40
CCNC(=S)N/N=C/c1cc(C)n(-c2ccc(Cl)cc2)c1C | 1 | 106 | -50 | 144* | 1 | 20
C/C(=N\OC(=O)NC(C)C)c1sc(-c2ccccc2)nc1C | 1.7 | 88 | -19 | 117 | 20 | 82
CC(=O)c1cccc(Nc2nc(=O)c3cccnc3s2)c1 | 3.4* | 93 | -1 | 103 | 10 | -13
O=C(c1c[nH]c2ccccc2c1=O)N1CCCCCC1 | 0.99 | 105 | 1 | 99 | 0 | 4
COc1ccc(C(=NNc2ccccc2C(=O)O)c2ccc(OC)cc2)cc1 | 1.2 | 100 | 7 | 94 | 4 | 6
CCN1CCc2c(OCC(=O)Nc3ccc4c(c3)OCCO4)cccc2C1=O | 1 | 103 | 8 | 91 | 4 | -6
Oc1ccc(-c2csc(Nc3ncccn3)n2)cc1O | 12* | 83 | -36 | 133* | 23 | -31
CCOC(=O)N1CCC(N2C(=O)c3ccccc3C2Nc2ccc(S(=O)(=O)N(CC)CC)cc2)CC1 (stereo not drawn) | 0.76 | 103 | 0 | 98 | 1 | 20
Cc1ccc(/C=N/Nc2nc(Cl)c(Cl)cc2Cl)s1 | 2.6 | 108 | -52 | 147* | -5 | 71
Cc1cccc(-n2ncc3c(NCc4ccccc4)ncnc32)c1 | 1.8 | 107 | -21 | 121 | -8 | 48
CCN(CC)c1ccc(NC(=O)c2ccco2)cc1 | 5.2* | 88 | -28 | 127 | 20 | 164*
Oc1c(CN2CCCCC2)cc(COCc2ccccc2)c2cccnc12 | 3.8* | 103 | 0 | 100 | 1 | -85
Cc1ccc(C2=NN3C(C2)c2ccccc2OC32C(=O)Nc3ccccc32)cc1 (stereo not drawn) | 8.7* | 132 | -8 | 107 | -32 | 204*
COc1ccc(OCc2nnc(SCC(=O)c3c(N)n(C)c(=O)n(C)c3=O)n2-c2ccccc2F)cc1 | 1.1 | 100 | -4 | 103 | 7 | -11
CN(C)CCCN1C(=O)c2cccc3c([N+](=O)[O-])ccc(c23)C1=O | 4.3* | 109 | -48 | 143* | -5 | -80
CC(=O)c1ccc(Nc2nc(=O)c3cccnc3s2)cc1 | 3.9* | 91 | -35 | 136* | 11 | -4
Cc1nc2c(Br)c(C)nn2c2c1CCC2 | 1.3 | 97 | -4 | 102 | 5 | 19
Cc1ccc(C)c(NC(=O)CS(=O)(=O)c2cccc3nsnc23)c1 | 1 | 103 | 2 | 98 | -4 | 4
COc1ccc(C(C(=O)NCC2CCCO2)N(C(=O)CNC(=O)c2cccs2)c2ccc(C)cc2)cc1OC (stereo not drawn) | 0.95 | 100 | 0 | 98 | 2 | -15
CN(C(=O)N1CCN(S(=O)(=O)c2ccccc2)CC1)c1ccccc1 | 0.94 | 95 | 6 | 95 | 15 | 3
CCOC(=O)N1CCN(C(=S)NC(=O)c2ccc(Br)cc2)CC1 | 0.96 | 118 | 3 | 96 | -14 | 28
O=C(Nc1ccc(N2CCOCC2)c(Cl)c1)c1ccc([N+](=O)[O-])o1 | 1.1 | 101 | -32 | 129* | 4 | -95
CCCCCCN1C=CC(=C2C(=O)c3ccccc3C2=O)C=C1 | 1.3 | 16 | 81* | 24 | 100* | 48

Compound activity as filed in PubChem BioAssay.
